Test results taken from the RNAGym collection of RNA variant scans (doi:10.1002/anie.201605470).

B1: Osa-1-4 twister ribozyme (parent)
chain: CCGCCUAACACUGCCAAUGCCGGUCCCAAGCCCGGAUAAAAGUGGAGGGGGCGG

Variants of: B1
Experiment: self-cleavage, relative activity (ratio to wild type); higher = more cleavage; co-transcriptional
Procedure, shortened: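 A DNA template was synthesised for a 54-nucleotide twister ribozyme from Oryza sativa, with 97 % wild-type base and 1 % of each other base at each of the 48 positions downstream of the cleavage site. The ribozyme cleaved itself co-transcriptionally during 2 h of in vitro transcription at 37 °C. Reverse transcription with a template-switching oligonucleotide, PCR amplification and deep sequencing followed, and cleavage status came from reads with or without upstream sequence. Relative activity is the fraction cleaved normalised to wild type.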

Row | Variant | self-cleavage
1 | CCGCCUUACACUGCCAAUGCCGGUCCCAAGCCCGGAUAAAAGUGGAGGCGGCGG | 0.03
2 | CCGCCUACCACUGCGAAUGCCGGUCCCAAGCCCGGAUAAAAGUGGAGGGGGCGG | 0.05
3 | CCGCCUACCACUGCUAAUGCCGGUCCCAAGCCCGGAUAAAAGUGGAGGGGGCGG | 0.04
4 | CCGCCUACCACUGCAAAUGCCGGUCCCAAGCCCGGAUAAAAGUGGAGGGGGCGG | 0.21
5 | CCGCCUUACACUGCCAAUGCCGGUCCCAAGCCCGGAUAAAAGUGGAGGGAGCGG | 0.07
6 | CCGCCUUACACUGCCAAUGCCGGUCCCAAGCCCGGAUAAAAGUGGAGGGCGCGG | 0.06
7 | CCGCCUUACACUGCCAAUGCCGGUCCCAAGCCCGGAUAAAAGUGGAGGGUGCGG | 0.07
8 | CCGCCUUACACUGCCAAUGCCGGUCCCAAGCCCGGAUAAAAGUGGAGGGGGCGU | 0.11
9 | CCGCCUUACACUGCCAAUGCCGGUCCCAAGCCCGGAUAAAAGUGGAGGGGGCGC | 0.06
10 | CCGCCUUACACUGCCAAUGCCGGUCCCAAGCCCGGAUAAAAGUGGAGGGGGCGA | 0.07
11 | CCGCCUUACACUGCCAAUGCCGGUCCCAAGCCCGGAGAAAAGUGGAGGGGGCGG | 0.1
12 | CCGCCUUACACUGCCAAUGCCGGUCCCAAGCCCGGACAAAAGUGGAGGGGGCGG | 0.08
13 | CCGCCUUACACUGCCAAUGCCGGUCCCAAGCCCGGAAAAAAGUGGAGGGGGCGG | 0.07
14 | CCGCCUACCACUGCCAAUGCCGGUCCCAAGCGCGGAUAAAAGUGGAGGGGGCGG | 0.03
15 | CCGCCUACCACUGCCAAUGCCGGUCCCAAGCACGGAUAAAAGUGGAGGGGGCGG | 0.04
16 | CCGCCUACCACUGCCAAUGCCGGUCCCAAGCUCGGAUAAAAGUGGAGGGGGCGG | 0.02
17 | CCGCCUUACACUGCCAAUGCCGGUCCCAAGCCCGGAUAAAAGUGGAGGGGUCGG | 0.05
18 | CCGCCUUACACUGCCAAUGCCGGUCCCAAGCCCGGAUAAAAGUGGAGGGGACGG | 0.07
19 | CCGCCUUACACUGCCAAUGCCGGUCCCAAGCCCGGAUAAAAGUGGAGGGGCCGG | 0.03
20 | CCGCCUUACACUGCCAAUGCCGGUCCCAAGCCCGGAUAAAAGUGGAUGGGGCGG | 0.04
21 | CCGCCUUACACUGCCAAUGCCGGUCCCAAGCCCGGAUAAAAGUGGACGGGGCGG | 0.04
22 | CCGCCUACCACUGCCAAUCCCGGUCCCAAGCCCGGAUAAAAGUGGAGGGGGCGG | 0.08
23 | CCGCCUACCACUGCCAAUACCGGUCCCAAGCCCGGAUAAAAGUGGAGGGGGCGG | 0.07
24 | CCGCCUACCACUGCCAAUUCCGGUCCCAAGCCCGGAUAAAAGUGGAGGGGGCGG | 0.06
25 | CCGCCUUACACUGCCAAGGCCGGUCCCAAGCCCGGAUAAAAGUGGAGGGGGCGG | 0.11

Row | Variant | self-cleavage
26 | CCGCCUUACACUGCCAAAGCCGGUCCCAAGCCCGGAUAAAAGUGGAGGGGGCGG | 0.11
27 | CCGCCUUACACUGCCAACGCCGGUCCCAAGCCCGGAUAAAAGUGGAGGGGGCGG | 0.08
28 | CCGCCUACUACUGCCAAUGCCGGUCCCAAGCCCGGAUAAAAGUGGAGGGGGCGG | 0.01
29 | CCGCCUACAACUGCCAAUGCCGGUCCCAAGCCCGGAUAAAAGUGGAGGGGGCGG | 0.1
30 | CCGCCUACGACUGCCAAUGCCGGUCCCAAGCCCGGAUAAAAGUGGAGGGGGCGG | 0.05
31 | CCGCCUACCACUGCCAAUGCCGGUCCCAAGCCCGGAUAAAAGUGGAGGGGGCGG | 0.07
32 | CCGCCUACCACUGCCAAUGCCGGUCCCAAGUCCGGAUAAAAGUGGAGGGGGCGG | 0.05
33 | CCGCCUACCACUGCCAAUGCCGGUCCCAAGACCGGAUAAAAGUGGAGGGGGCGG | 0.01
34 | CCGCCUACCACUGCCAAUGCCGGUCCCAAGGCCGGAUAAAAGUGGAGGGGGCGG | 0.02
35 | CCGCCUACCACUGCCAAUGCCUGUCCCAAGCCCGGAUAAAAGUGGAGGGGGCGG | 0.07
36 | CCGCCUACCACUGCCAAUGCCCGUCCCAAGCCCGGAUAAAAGUGGAGGGGGCGG | 0.03
37 | CCGCCUACCACUGCCAAUGCCAGUCCCAAGCCCGGAUAAAAGUGGAGGGGGCGG | 0.09
38 | CCGCCUACCACUGUCAAUGCCGGUCCCAAGCCCGGAUAAAAGUGGAGGGGGCGG | 0.05
39 | CCGCCUACCACUGGCAAUGCCGGUCCCAAGCCCGGAUAAAAGUGGAGGGGGCGG | 0.03
40 | CCGCCUACCACUGACAAUGCCGGUCCCAAGCCCGGAUAAAAGUGGAGGGGGCGG | 0.04
41 | CCGCCUACCACUGCCAAUGCCGGUCCUAAGCCCGGAUAAAAGUGGAGGGGGCGG | 0.04
42 | CCGCCUACCACUGCCAAUGCCGGUCCGAAGCCCGGAUAAAAGUGGAGGGGGCGG | 0.03
43 | CCGCCUACCACUGCCAAUGCCGGUCCAAAGCCCGGAUAAAAGUGGAGGGGGCGG | 0.13
44 | CCGCCUUACACUGCCAAUGCCGGUCCCAAGCCCGGAUAAAAGAGGAGGGGGCGG | 0.08
45 | CCGCCUUACACUGCCAAUGCCGGUCCCAAGCCCGGAUAAAAGCGGAGGGGGCGG | 0.07
46 | CCGCCUUACACUGCCAAUGCCGGUCCCAAGCCCGGAUAAAAGGGGAGGGGGCGG | 0.07
47 | CCGCCUACCACUGCCAAUGCCGGUCCCAAGCCGGGAUAAAAGUGGAGGGGGCGG | 0.03
48 | CCGCCUACCACUGCCAAUGCCGGUCCCAAGCCUGGAUAAAAGUGGAGGGGGCGG | 0.06
49 | CCGCCUACCACUGCCAAUGCCGGUCCCAAGCCAGGAUAAAAGUGGAGGGGGCGG | 0.06
